Active and inactive are the calls of the source. The rule behind the calls is not given here.

Series [1] concerns CWR22R. The series is described as follows: Antitumor activity against human 22Rv1 cells xenografted in NMRI mouse assessed as inhibition of tumor growth by measuring T/C value at 15 mg/kg, iv administered on day 7 and 14 and measured on day 14. The series is classed as functional. The procedure, abridged:
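Male NMRI nu/nu mice, delivered at 4–6 weeks and quarantined at least 1 week, were implanted in the hind flank with cultured 22Rv1 cells. Mice were randomised at 80–200 mm³ tumour volume. Dosing was 15 mg/kg i.v. in 0.9% saline, given as three weekly treatments; controls received vehicle. Caliper tumour volumes were taken twice weekly, with T/C from group median relative tumour volumes, doubling/quadrupling times and body weight recorded.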
For orientation: Xenograft models place foreign cells or tissue in a host animal.

The nature of series [2]: Toxicity in NMRI mouse xenografted with human 22Rv1 cells assessed as survival rate at 15 mg/kg, ip administered on day 7 and 14 and measured on day 49. The series is classed as organism-based. The following applies: in vivo.
Series [3] is described as follows: Toxicity in NMRI mouse xenografted with human 22Rv1 cells assessed as body weight loss at 15 mg/kg, ip administered on day 7 and 14 and measured on day 49. The following applies: in vivo. It counts as organism-based.
Series [4] has as its system CWR22R. The series is described as follows: Antitumor activity against human 22Rv1 cells xenografted in NMRI mouse assessed as tumor volume doubling time at […] administered on day 7 and 14 (reference value: 2.7 day). It counts as functional.
The test system of series [5] is CWR22R. The series is described as follows: Antitumor activity against human 22Rv1 cells xenografted in NMRI mouse assessed as tumor volume quadrupling time at […] administered on day 7 and 14 (reference value: 6.2 day). It counts as functional.
Series [6] deals with CWR22R. The series can be described thus: Antitumor activity against human 22Rv1 cells xenografted in NMRI mouse assessed as reduction of tumor volume at […] administered on day 7 and 14 and measured on day 20. The series is classed as functional, organism-based.
Series [7] deals with CWR22R. The series is described as follows: Antitumor activity against human 22Rv1 cells xenografted in NMRI mouse assessed as reduction of tumor volume at […] administered on day 7 and 14 and measured on day 10. The series is classed as functional, organism-based.

For orientation: T/C means the ratio of treated to control. On to `CC(=O)O[C@@]12CO[C@@H]1C[C@H](O)[C@@]1(C)C(=O)[C@H](O)C3=C(C)[C@@H](OC(=O)[C@H](O)[C@@H](NC(=O)OC(C)(C)C)c4ccccc4)C[C@@](O)([C@@H](OC(=O)c4ccccc4)[C@H]21)C3(C)C` [DOCETAXEL ANHYDROUS], for which the T/C in the series with CWR22R [1] is on record as 22.4%. In series [2], the survival at 49 day was 100%. Further, the Activity in series [3] is 19.8%. For the same compound, the Time is 6.3 days in the series on CWR22R [4] and 43.2 days with CWR22R [5]. In addition, the outcome in the series with CWR22R [6] and in the series on CWR22R [7] was Active.

The values above are taken from ChEMBL document CHEMBL4364301 (Eur J Med Chem, 2019).
